Experiments:
[1] = organism: Homo sapiens; test: Selectivity factor, ratio of IC50 for human CYP11B2 to IC50 for human CYP11B1
In short: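 V79MZh hamster fibroblasts expressing human CYP11B1 or CYP11B2 were incubated with [1,2-3H]-11-deoxycorticosterone (100 nM) plus inhibitor at a range of concentrations. […] The selectivity factor is IC50(CYP11B2)/IC50(CYP11B1).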

[2] = molecular target: T1, Cytochrome P450 11B2, mitochondrial (Homo sapiens, UniProt P19099); test: Inhibition of human CYP11B2 expressed in hamster V79MZh cells using [1,2-3H]-11-deoxycorticosterone as substrate; format: cell-based
T1 sequence (P19099 whole entry): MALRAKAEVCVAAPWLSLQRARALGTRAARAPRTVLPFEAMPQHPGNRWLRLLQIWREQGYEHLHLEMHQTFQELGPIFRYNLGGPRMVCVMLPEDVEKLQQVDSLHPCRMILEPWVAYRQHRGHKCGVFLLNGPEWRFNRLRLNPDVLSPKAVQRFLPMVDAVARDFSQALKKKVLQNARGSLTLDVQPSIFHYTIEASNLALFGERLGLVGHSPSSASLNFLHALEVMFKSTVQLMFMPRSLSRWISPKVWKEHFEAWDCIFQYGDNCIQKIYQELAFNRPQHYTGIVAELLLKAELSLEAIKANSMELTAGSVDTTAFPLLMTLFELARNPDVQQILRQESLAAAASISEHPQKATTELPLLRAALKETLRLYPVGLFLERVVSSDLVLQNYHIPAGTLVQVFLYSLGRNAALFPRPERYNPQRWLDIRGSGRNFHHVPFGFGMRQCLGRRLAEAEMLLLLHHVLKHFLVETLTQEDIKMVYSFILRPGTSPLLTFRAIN
In short: (§1)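 V79MZh hamster fibroblasts expressing human CYP11B1 or CYP11B2 were incubated with [1,2-3H]-11-deoxycorticosterone (100 nM) plus inhibitor at a range of concentrations. The selectivity factor is IC50(CYP11B2)/IC50(CYP11B1).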

[3] = molecular target: T2, Cytochrome P450 11B1, mitochondrial (Homo sapiens, UniProt P15538); test: Inhibition of human CYP11B1 expressed in hamster V79MZh cells using [1,2-3H]-11-deoxycorticosterone as substrate; format: cell-based; in short: as §1
T2 sequence (P15538 whole entry): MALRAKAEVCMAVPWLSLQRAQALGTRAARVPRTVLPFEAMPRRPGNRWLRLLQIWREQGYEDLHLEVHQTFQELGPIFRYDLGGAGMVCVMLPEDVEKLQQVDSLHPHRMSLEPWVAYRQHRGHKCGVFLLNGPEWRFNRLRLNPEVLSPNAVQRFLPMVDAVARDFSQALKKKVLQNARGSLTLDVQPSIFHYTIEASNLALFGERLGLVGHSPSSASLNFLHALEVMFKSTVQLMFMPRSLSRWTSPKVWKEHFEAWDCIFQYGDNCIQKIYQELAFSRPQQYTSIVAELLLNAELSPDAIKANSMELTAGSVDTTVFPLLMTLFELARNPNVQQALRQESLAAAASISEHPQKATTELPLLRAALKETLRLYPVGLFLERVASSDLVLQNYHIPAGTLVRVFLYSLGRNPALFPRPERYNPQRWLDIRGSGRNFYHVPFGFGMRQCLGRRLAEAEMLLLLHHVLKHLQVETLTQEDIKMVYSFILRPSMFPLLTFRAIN

[4] = Cytotoxicity against HEK293 cells after 24 hrs; format: cell-based; conditions: human, read-out: LC50
In short: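 HEK 293 cells seeded at 2 × 10⁵ cells per well; compounds added 24 h after seeding at 1% final DMSO. Living cell mass determined after 24 h incubation; LC₅₀ calculated. Doxorubicin positive control, rifampicin negative control. Mean of more than three repeats.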

[5] = molecular target: T3, CYP19 (aromatase) (Homo sapiens, UniProt P11511); test: Inhibition of microsomal CYP19 in human placenta using [1beta-3H]-androstenedione as substrate at 2 uM by 3H2O method relative to control; conditions: placental microsomes, probe [1beta-3H]-androstenedione
T3 sequence (P11511 whole entry): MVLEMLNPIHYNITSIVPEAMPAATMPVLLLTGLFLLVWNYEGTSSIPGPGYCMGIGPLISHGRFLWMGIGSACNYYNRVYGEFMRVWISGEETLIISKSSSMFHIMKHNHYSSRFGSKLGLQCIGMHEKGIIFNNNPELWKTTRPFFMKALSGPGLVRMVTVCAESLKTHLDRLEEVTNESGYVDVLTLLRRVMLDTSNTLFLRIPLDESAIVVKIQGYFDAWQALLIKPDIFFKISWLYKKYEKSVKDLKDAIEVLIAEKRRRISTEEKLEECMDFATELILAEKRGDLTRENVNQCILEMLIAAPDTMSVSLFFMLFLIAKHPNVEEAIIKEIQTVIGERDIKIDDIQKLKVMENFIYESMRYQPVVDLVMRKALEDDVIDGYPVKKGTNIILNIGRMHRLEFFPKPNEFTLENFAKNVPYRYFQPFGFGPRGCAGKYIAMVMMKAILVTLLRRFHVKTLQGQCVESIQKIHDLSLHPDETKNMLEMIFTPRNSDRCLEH
In short: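 Human placental microsomes as the CYP19 source, with [1β-3H]androstenedione at 500 nM. Activity read by 3H2O release. Compound at 2 μM. Percent inhibition is the mean of at least three experiments (deviations <25%); values ≤5% are not significant.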

[6] = molecular target: T4, CYP17 (Homo sapiens, UniProt P05093); test: Inhibition of human CYP17 expressed in Escherichia coli co-expressing rat NADPH-P450 reductase using progesterone as substrate at 2 uM relative to control; conditions: probe progesterone
T4 sequence (P05093 whole entry): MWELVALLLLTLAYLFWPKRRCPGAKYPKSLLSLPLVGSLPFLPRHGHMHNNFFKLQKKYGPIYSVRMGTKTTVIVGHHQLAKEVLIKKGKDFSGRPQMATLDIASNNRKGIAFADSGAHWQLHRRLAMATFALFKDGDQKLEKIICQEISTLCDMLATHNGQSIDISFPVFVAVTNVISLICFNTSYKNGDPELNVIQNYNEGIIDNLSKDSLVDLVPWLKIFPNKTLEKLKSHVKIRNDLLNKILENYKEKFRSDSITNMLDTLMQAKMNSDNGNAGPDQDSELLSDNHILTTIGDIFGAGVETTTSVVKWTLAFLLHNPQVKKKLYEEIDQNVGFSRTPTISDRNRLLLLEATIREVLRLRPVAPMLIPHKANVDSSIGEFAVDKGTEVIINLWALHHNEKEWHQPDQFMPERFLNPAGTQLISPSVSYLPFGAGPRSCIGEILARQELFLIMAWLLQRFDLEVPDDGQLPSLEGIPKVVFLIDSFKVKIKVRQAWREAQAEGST
In short: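 Human CYP17 expressed in E. coli, co-expressing rat NADPH-P450 reductase. Progesterone substrate at 25 μM with NADPH cofactor. Test compound at 2 μM. Percent inhibition is the mean of at least three experiments (deviations <25%); values ≤5% are treated as not significant.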

SMILES	Ratio IC50 [1]	IC50 [2] [nM]	IC50 [3] [nM]	CC50 at 24 h [4] [nM]	inhibition at 2 µM [5] [%]	inhibition at 2 µM [6] [%]
Cc1ccncc1Cc1ccc(-c2ccccc2)nc1	2.4	19	8	–	–	–
COc1cccc2c1C(=O)c1c(O)c3c(c(O)c1C2=O)C[C@@](O)(C(=O)CO)C[C@@H]3O[C@H]1C[C@H](N)[C@H](O)[C@H](C)O1 [DOXORUBICIN]	–	–	–	4300	–	–
c1ccc2c(-c3ccc(C(C4CC4)n4ccnc4)cn3)cccc2c1 (configuration not stated)	1.5	220	151	–	–	–
c1ccc(-c2ccc(Cn3ccnc3)cn2)cc1	13.3	1420	107	–	–	–
c1ccc(-c2ccc(Cn3ccnc3)nn2)cc1	2.7	4540	1710	–	–	–
CCC(c1ccc(-c2ccccc2)nc1)n1ccnc1 (configuration not stated)	3.4	92	28	–	–	–
c1cn(Cc2ccc(-c3ccsc3)nc2)cn1	5.6	1020	181	–	–	–
CC(c1ccc(-c2ccsc2)nc1)n1ccnc1 (configuration not stated)	9.1	151	21	–	–	–
c1ccc(-c2ccc(C(c3ccco3)n3ccnc3)cn2)cc1 (configuration not stated)	1.1	74	69	–	–	–
CC(C)C(c1ccc(-c2ccccc2)nc1)n1ccnc1 (configuration not stated)	2.4	28	–	–	–	–
Oc1cncc(Cc2ccc(-c3ccccc3)nc2)c1	16.4	836	51	–	–	–
c1ccc(-c2ccc(Oc3cccnc3)cn2)cc1	1.9	1880	1020	–	–	–
c1ccc(-c2cncc(Cc3ccc(-c4ccccc4)nc3)c2)cc1	0.4	0.5	1.3	–	–	–
c1ccc(-c2cnc(Cn3ccnc3)cn2)cc1	1.7	1020	610	–	–	–
c1cn(C(c2ccc(-c3ccsc3)nc2)C2CC2)cn1 (configuration not stated)	2.8	31	11	–	–	–
CC(c1ccc(-c2ccccc2)nc1)n1ccnc1 (configuration not stated)	6.1	200	33	–	1	13

SMILES	Ratio IC50 [1]	IC50 [2] [nM]	IC50 [3] [nM]	CC50 at 24 h [4] [nM]	inhibition at 2 µM [5] [%]	inhibition at 2 µM [6] [%]
c1ccc(-c2ccc(C(C3CC3)n3ccnc3)cn2)cc1 (configuration not stated)	1.2	25	21	–	–	–
CC(C)(C(=O)c1cccnc1)c1cccnc1 [METYRAPONE]	–	–	–	–	–	3
c1ccc(-c2ncc(Cn3ccnc3)cn2)cc1	> 5	> 5000	1120	–	–	–
c1ccc(-c2ccc(Cc3cncc4ccccc34)cn2)cc1	4.2	23	6	–	–	–
Fc1cncc(Cc2ccc(-c3ccccc3)nc2)c1	3.4	419	125	–	–	–
NC(=O)c1cncc(Cc2ccc(-c3ccccc3)nc2)c1	6.9	2920	427	–	–	–
COc1cncc(Cc2ccc(-c3ccccc3)nc2)c1	5.1	25	5	–	–	–
c1ccc(-c2ccc(C(c3ccccc3)n3ccnc3)cn2)cc1 (configuration not stated)	0.9	110	124	–	–	–
c1ccc(-c2ccc(Nc3cccnc3)cn2)cc1	–	> 5000	> 5000	–	–	–
c1ccc(-c2ncc(Cn3ccnc3)c3ccccc23)cc1	3.5	302	87	–	–	–
CC(c1ccc(-c2cccc3ccccc23)nc1)n1ccnc1 (configuration not stated)	4.6	273	60	–	–	–
c1ccc(-c2ccc(Cc3cccnc3)cn2)cc1	10.1	322	32	–	0	4
CO[C@H]1/C=C/O[C@@]2(C)Oc3c(C)c(O)c4c(O)c(c(/C=N/N5CCN(C)CC5)c(O)c4c3C2=O)NC(=O)/C(C)=C\C=C\[C@H](C)[C@H](O)[C@@H](C)[C@@H](O)[C@@H](C)[C@H](OC(C)=O)[C@@H]1C [RIFAMPIN]	–	–	–	> 100000	–	–
c1ccc(-c2ccc(Cc3cncnc3)cn2)cc1	12.9	3110	240	–	–	–
c1ccc(-c2ccc(Cc3ccncc3)cn2)cc1	6.4	621	98	–	–	–
c1ccc2c(-c3ccc(Cn4ccnc4)cn3)cccc2c1	9.7	656	68	–	–	–
